Experimental data from different studies.
Each line is one published result; the experiments were not run side by side.
DRD3: D(3) dopamine receptor (DRD3, Homo sapiens, UniProt P35462)
CA12: Carbonic anhydrase 12 (CA12, Homo sapiens, UniProt O43570)
SLC6A3: Sodium-dependent dopamine transporter (SLC6A3, Homo sapiens, UniProt Q01959)
CASP3: Caspase-3 (CASP3, Homo sapiens, UniProt P42574)

`COc1cccc(CCC2=NCCN2CCc2ccccc2)c1` gave a Ki of > 10000 nM (DRD3; ligand displacement; radioligand).
For `NS(=O)(=O)c1ccc(-n2nccc2-c2ccc(N3CCOCC3)cc2)cc1`, the Ki was 344 nM (CA12; enzyme activity; inhibitor; stopped-flow).
`CNc1nc2cc(OCCCCN3CCC(c4cccc(Cl)c4Cl)CC3)ccc2s1` has a Ki of 2100 nM (SLC6A3; ligand displacement; radioligand).
`CCCCN1CCC(COC(=O)c2ccc(N)c(OCF)c2)CC1` gave a Ki of > 10000 nM (SLC6A3; cell-free assay; radioligand).
`C=CCc1ccc(O)c(-c2ccc(O)c(CC=C)c2)c1` gave a Ki of 2000 nM (Peroxisome proliferator-activated receptor gamma (PPARG, Homo sapiens, UniProt P37231); ligand displacement; TR-FRET).
With `O=C(/C=C(/Nc1ccccc1)C(=O)c1ccccc1)c1ccccc1` the Ki was 37000 nM (DNA repair nuclease/redox regulator APEX1 (APEX1, Homo sapiens, UniProt P27695); enzyme activity; inhibitor).
The Ki of `O=C1c2ccccc2CCCN1CCCCN1CCN(c2ccccn2)CC1` is reported as 3 nM (DRD3; ligand displacement; radioligand).
With `NS(=O)(=O)c1ccc(-n2nccc2-c2ccc(N3CCCCC3)cc2)cc1` the Ki was 298 nM (CA12; enzyme activity; inhibitor; stopped-flow).
With `CC/C(=C(/c1ccc(O)cc1)c1ccc(OCCN)cc1)c1ccc(O)cc1` the Ki was 20 nM (Aromatase (CYP19A1, Homo sapiens, UniProt P11511); enzyme activity; inhibitor; fluorescence).
The Ki of `CCCC[C@H](NC(=O)[C@H](C)c1c(C)[nH]c2ccc(O)cc12)c1ncc(-c2cc3ccccc3nc2OC)[nH]1` is reported as 8980 nM (Prostaglandin F2-alpha receptor (PTGFR, Homo sapiens, UniProt P43088); cell-free assay).
`CCCN(CCCCNC(=O)c1cc2ccccc2[nH]1)[C@H]1CNc2ccccc2C1` has a Ki of 1.34 nM (DRD3; ligand displacement; radioligand; cell membranes).
The Ki of `CC(C)(COP(=O)(O)OP(=O)(O)OC[C@H]1O[C@@H](n2cnc3c(N)ncnc32)[C@H](O)[C@@H]1OP(=O)(O)O)[C@@H](O)C(=O)NCCC(=O)NCCS` is reported as 41500 nM (Histone acetyltransferase type B catalytic subunit (Homo sapiens, UniProt O14929); enzyme activity; inhibitor; radiometric).
`O=c1c(O)c(-c2ccc(O)cc2)oc2cc(O)cc(O)c12` gave a Ki of 194000 nM (CASP3; enzyme activity; inhibitor; fluorescence).
With `CC1Cc2ccccc2N1C(=O)NCCCCN(C)[C@@H]1Cc2cccc3[nH]c(=O)n(c23)C1` (mixture of isomers) the Ki was 139 nM (DRD3; ligand displacement; radioligand; cell membranes).
For `O=c1c(O)c(-c2ccc(O)c(O)c2)oc2cc(O)cc(O)c12`, the Ki was 96400 nM (CASP3; enzyme activity; inhibitor; fluorescence).
With `CC1Cc2ccccc2N1C(=O)c1nc2ccccc2s1` (stereo not shown) the Ki was 14400 nM (DRD3; ligand displacement; radioligand; cell membranes).
`CCc1nc2cc(OCCCCN3CCC(c4cccc(Cl)c4Cl)CC3)ccc2s1` has a Ki of 4000 nM (SLC6A3; ligand displacement; radioligand).
`CN(CC[C@@H]1C[C@H]1CNC(=O)c1cc2ccccc2[nH]1)[C@@H]1Cc2cccc3[nH]c(=O)n(c23)C1` has a Ki of 398 nM (DRD3; ligand displacement; radioligand; cell membranes).
For `CSC[C@H](NC(=O)C1=NO[C@@H]2OCC[C@H]12)C(=O)N[C@@H](CC(C)C)[C@@H](O)C[C@@H](C)C(=O)N[C@H](C(=O)NCC(C)C)C(C)C`, the Ki was 46 nM (Beta-secretase 2 (BACE2, Homo sapiens, UniProt Q9Y5Z0); enzyme activity; inhibitor).
